ChEMBL document CHEMBL1131577, “Auxiliary agents for the peroral administration of peptide and protein drugs: synthesis and evaluation of novel pepstatin analogues” (J Med Chem, 1998)

Biological target: Pepsin A (Homo sapiens, UniProt P0DJD9)
Experiment: Inhibitory activity against pepsin as oxidation of o-phenylenediamine by Horse radish peroxidase (Pepsin sensitive)
In short: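 Pepsin (1 mg, 40 units, per mL of 0.05 N HCl, freshly prepared) mixed with test compound serially diluted 1:2 in DMSO, then 37.5 µg horseradish peroxidase in 0.05 N HCl added; incubated 2 h at 37 °C, then diluted 1:2 in 0.05 N HCl. Residual peroxidase oxidation of o-phenylenediamine (phosphate buffer pH 6.5, H2O2) ran 10 min at room temperature, read at 492 nm. Pepstatin dilutions served as reference.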

Pepsin A, sequence (P0DJD9 whole entry): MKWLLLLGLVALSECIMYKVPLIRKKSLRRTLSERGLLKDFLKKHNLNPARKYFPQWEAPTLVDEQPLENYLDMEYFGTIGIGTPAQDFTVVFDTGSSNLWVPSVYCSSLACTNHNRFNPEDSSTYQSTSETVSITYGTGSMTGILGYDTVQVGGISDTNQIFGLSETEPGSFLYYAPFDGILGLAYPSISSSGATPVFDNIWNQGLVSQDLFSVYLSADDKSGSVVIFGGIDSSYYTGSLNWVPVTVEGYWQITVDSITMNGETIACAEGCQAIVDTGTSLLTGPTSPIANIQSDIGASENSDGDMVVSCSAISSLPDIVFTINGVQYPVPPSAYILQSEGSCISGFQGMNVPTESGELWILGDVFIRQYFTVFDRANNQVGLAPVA

Compound | IC50 [nM]
CCCCC(O)[C@@H](NC(=O)[C@@H](NC(=O)[C@@H](NC(=O)OC(C)(C)C)C(C)C)C(C)C)[C@@H](C)CC (stereo not given in full) | 33000
CCCCCCCCC(O)[C@H](CC(C)C)NC(=O)[C@@H](NC(=O)[C@@H](NC(=O)OC(C)(C)C)C(C)C)C(C)C (stereo not given in full) | 790
CCCCCCCCC(O)[C@H](CCC)NC(=O)[C@@H](NC(=O)[C@@H](NC(=O)OC(C)(C)C)C(C)C)C(C)C (stereo not given in full) | 1070
CCCCC(O)[C@H](CCC)NC(=O)[C@@H](NC(=O)[C@@H](NC(=O)OC(C)(C)C)C(C)C)C(C)C (stereo not given in full) | 910
CCCCCCCCC(O)[C@@H](NC(=O)[C@@H](NC(=O)[C@@H](NC(=O)OC(C)(C)C)C(C)C)C(C)C)[C@@H](C)CC (stereo not given in full) | 15000
CCCCCCC(O)[C@@H](NC(=O)[C@@H](NC(=O)[C@@H](NC(=O)OC(C)(C)C)C(C)C)C(C)C)[C@@H](C)CC (stereo not given in full) | 27000
CCCCCCC(O)[C@H](CCC)NC(=O)[C@@H](NC(=O)[C@@H](NC(=O)OC(C)(C)C)C(C)C)C(C)C (stereo not given in full) | 700
CCCCC(O)[C@H](CC(C)C)NC(=O)[C@@H](NC(=O)[C@@H](NC(=O)OC(C)(C)C)C(C)C)C(C)C (stereo not given in full) | 1240
CCCCCCC(O)[C@H](CC(C)C)NC(=O)[C@@H](NC(=O)[C@@H](NC(=O)OC(C)(C)C)C(C)C)C(C)C (stereo not given in full) | 830
CC(C)CC(=O)N[C@H](C(=O)N[C@H](C(=O)N[C@@H](CC(C)C)[C@@H](O)CC(=O)N[C@@H](C)C(=O)N[C@@H](CC(C)C)[C@@H](O)CC(=O)O)C(C)C)C(C)C [PEPSTATIN] | 59
